# Laboratory results: ChEMBL document CHEMBL5385869, “Novel 4-aminoquinolines: Synthesis, inhibition of the Mycobacterium tuberculosis enoyl-acyl carrier protein reductase, antitubercular activity, SAR, and preclinical evaluation” (Eur J Med Chem, 2023)
# Active and inactive are the calls of the source. The rule behind the calls is not given here.
# Key:
# [1] = target: T1, Enoyl-[acyl-carrier-protein] reductase [NADH] (Mycobacterium tuberculosis, UniProt P9WGR1); experiment: Binding affinity to wild type Mycobacterium tuberculosis InhA assessed as inhibition constant in presence of NADH, DD-CoA by spectrophotometry based analysis
# T1 sequence (P9WGR1 whole entry): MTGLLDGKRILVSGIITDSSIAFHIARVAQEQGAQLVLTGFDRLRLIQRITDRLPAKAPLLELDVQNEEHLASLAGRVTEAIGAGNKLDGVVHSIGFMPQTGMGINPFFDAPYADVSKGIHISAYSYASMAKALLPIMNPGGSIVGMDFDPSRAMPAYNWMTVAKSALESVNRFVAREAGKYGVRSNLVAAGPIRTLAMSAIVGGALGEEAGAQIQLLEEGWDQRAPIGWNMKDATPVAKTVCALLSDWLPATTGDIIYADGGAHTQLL
# [2] = system: Mycobacterium tuberculosis; experiment: Antibacterial activity against Mycobacterium tuberculosis H37Rv ATCC 27294 infected in CF-1 mouse assessed as reversal of bacterial growth in spleen at 150 uM/kg, po administered daily for 14 days starting from 7 days post infection; assay type: functional, organism-based; conditions: time 14.0 day
# Method in brief: (§1)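 Lung and spleen homogenates plated for CFU counts and compared with vehicle and early-control groups.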
# [3] = system: Mycobacterium tuberculosis; experiment: Antibacterial activity against pan-sensitive Mycobacterium tuberculosis H37Rv ATCC 27294 measured after 7 days by resazurin dye based assay; assay type: functional; conditions: H37Rv ATCC 27294, 168 h, time 7 day
# Method in brief: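 Resazurin reduction microplate assay (REMA) in Middlebrook 7H9 broth with 10% ADC and 5% DMSO. Compounds come from 2 mg/mL DMSO stocks and are 2-fold serially diluted, top concentration 0.08–40 μg/mL depending on solubility. MIC is the lowest concentration preventing the blue-to-pink colour change. Three independent experiments; the reported value is the modal or the highest value.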
# [4] = target: T1, Enoyl-[acyl-carrier-protein] reductase [NADH]; experiment: Binding affinity to Mycobacterium tuberculosis H37Rv InhA assessed as dissociation constant in presence of NADH, octenoyl-CoA and KatG
# [5] = target: T1, Enoyl-[acyl-carrier-protein] reductase [NADH]; experiment: Binding affinity to wild type Mycobacterium tuberculosis InhA assessed as inhibition constant for formation of enzyme-inhibitor complex in presence of NADH and DD-CoA by spectrophotometry based analysis
# [6] = system: Mycobacterium tuberculosis; experiment: Bactericidal activity in Mycobacterium tuberculosis H37Rv ATCC 27294 infected in CF-1 mouse assessed as reduction in bacterial growth in lungs at 150 uM/kg, po administered daily for 14 days starting from 7 days post infection; assay type: functional, organism-based; conditions: time 14.0 day; method in brief: as §1
# [7] = target: T2, Enoyl-[acyl-carrier-protein] reductase [NADH] (Mycobacterium tuberculosis) (UniProt P9WGR1); experiment: Binding affinity to Mycobacterium tuberculosis InhA assessed as gibbs free energy change at 250 uM in presence of NADH by fluorescence spectroscopy
# T2 sequence (whole entry): T1 sequence (P9WGR1 whole entry)
# Method in brief: (§2)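 Titration of pre-formed MtInhA:NADH complex (2 mL of 3 μM enzyme with 20 μM NADH), adding microliter aliquots of 250 μM ligand stock with dilution kept ≤1%. Intrinsic fluorescence read at 295 nm excitation, 310–500 nm emission. Temperatures 15, 20, 25 and 30 °C. KD is fitted to a hyperbolic isotherm. ΔH°, ΔS° and ΔG° come from van't Hoff analysis of KD across temperatures.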
# [8] = Cytotoxicity against human HepG2 cells assessed as reduction in cell viability incubated for 72 hrs by MTT assay; assay type: toxicity, cell-based
# Method in brief: (§3)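 Cells grown in DMEM with 10% FBS. HepG2 seeded at 4 × 10³ and Vero at 2 × 10³ cells/well, 24 h before dosing. Compounds at 1, 5 and 20 μM in 1% DMSO for 72 h at 37 °C, 5% CO2. MTT readout: 5 mg/mL reagent for 4 h, absorbance at 595 nm. Neutral red readout: 25 μg/mL dye for 3 h, then acid-ethanol desorb. Viability is expressed relative to 1% DMSO controls.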
# [9] = Selectivity index, ratio of CC50 for human HepG2 cells by MTT assay to MIC for pan-sensitive Mycobacterium tuberculosis H37Rv ATCC 27294; assay type: toxicity; conditions: read-out: Selectivity Index
# [10] = target: T1, Enoyl-[acyl-carrier-protein] reductase [NADH]; experiment: Binding affinity to Mycobacterium tuberculosis InhA assessed as dissociation constant at 250 uM at 25 degreeC in presence of NADH by fluorescence spectroscopy; method in brief: as §2
# [11] = target: T2, Enoyl-[acyl-carrier-protein] reductase [NADH] (Mycobacterium tuberculosis); experiment: Binding affinity to Mycobacterium tuberculosis InhA assessed as change in entropy at 250 uM in presence of NADH by fluorescence spectroscopy
# [12] = target: T2, Enoyl-[acyl-carrier-protein] reductase [NADH] (Mycobacterium tuberculosis); experiment: Time dependent inhibition of Mycobacterium tuberculosis InhA
# [13] = Chemical stability in PBS at pH 7.4 assessed as parent compound remaining at 1 to 10 uM measured after 24 hrs by HPLC-EM/MS analysis; assay type: physicochemical; conditions: dose 1-10 µM, read-out: Stability
# Method in brief: (§4)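 Compounds at 1–10 μM incubated 24 h at 37 °C in three media: pH 1.2 (0.1 M HCl), pH 7.4 (PBS) and pH 9.1 (0.1 M NH4HCO3). Remaining parent compound quantified afterward.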
# [14] = Permeability of compound at 10 uM measured after 5 hrs by PAMPA assay; assay type: ADME; conditions: read-out: permeability
# Method in brief: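 PAMPA: compounds at 10 μM in 2% DMSO added to a pH 7.4 donor phase, 5 h at room temperature. Receptor-side concentration (pH 7.4) measured to derive permeation rate. Alprenolol is the analytical control.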
# [15] = Solubility of compound in 0.1 M HCl solution at pH 1.2 at 1 mg incubated for 4 hrs under shaking conditions by liquid chromotography; assay type: physicochemical
# Method in brief: (§5)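 1 mg of compound was added to 1 mL of PBS pH 7.4 or 0.1 M HCl, in triplicate. Suspensions were vortexed 1 min, shaken 4 h at 25 °C, then centrifuged 13000 rpm for 15 min at 25 °C. Supernatant was quantified by reverse-phase UHPLC (UV 260–280 nm) against a single-point calibration of compound in DMSO.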
# [16] = target: T1, Enoyl-[acyl-carrier-protein] reductase [NADH]; experiment: Competitive inhibition of Mycobacterium tuberculosis InhA using varying concentrations of DD-CoA as substrate assessed as inhibition constant for enzyme-inhibitor binary complex in presence of NADH by Lineweaver-Burk plot analysis
# Method in brief: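 Steady-state kinetics with recombinant MtInhA in 100 mM Pipes pH 7.0 at 25 °C. NADH fixed at 60 μM, DD-CoA varied 15–135 μM, inhibitor at fixed-varied levels of 0.2–4 μM. Kis is fitted to the competitive inhibition equation.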
# [17] = Selectivity index, ratio of CC50 for human HepG2 cells by neutral red uptake assay to MIC for pan-sensitive Mycobacterium tuberculosis H37Rv ATCC 27294; assay type: toxicity; conditions: read-out: Selectivity Index
# [18] = target: T2, Enoyl-[acyl-carrier-protein] reductase [NADH] (Mycobacterium tuberculosis); experiment: Binding affinity to Mycobacterium tuberculosis InhA assessed as change in enthalpy at 250 uM in presence of NADH by fluorescence spectroscopy
# [19] = target: T1, Enoyl-[acyl-carrier-protein] reductase [NADH]; experiment: Inhibition of Mycobacterium tuberculosis InhA-catalysed chemical reaction in presence of NADH measured for 1 min by UV/Visible spectrophotometry
# Method in brief: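 Recombinant MtInhA reaction at 25 °C in 100 mM Pipes pH 7.0, started by adding 2.2 μM enzyme and followed for 1 min. Substrate is DD-CoA, made from 2-trans-dodecenoic acid and CoA.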
# [20] = Chemical stability in PBS at pH 7.4 assessed as reduction in parent compound at 1 to 10 uM measured after 24 hrs by HPLC-EM/MS analysis; assay type: physicochemical; conditions: dose 1-10 µM, read-out: Drug degradation; method in brief: as §4
# [21] = Cytotoxicity against human HepG2 cells assessed as reduction in cell viability incubated for 72 hrs by neutral red uptake assay; assay type: toxicity, cell-based; method in brief: as §3
# [22] = system: Escherichia coli; experiment: Antibacterial activity against Escherichia coli ATCC 25922 assessed as inhibition of bacterial growth at 20 uM by broth microdilution method; assay type: functional, organism-based
# Method in brief: (§6)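 Broth microdilution in triplicate against a small bacterial panel, with compounds tested at 20 μM for growth inhibition.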
# [23] = system: Staphylococcus aureus; experiment: Antibacterial activity against Staphylococcus aureus ATCC 25923 assessed as inhibition of bacterial growth at 20 uM by broth microdilution method; assay type: functional, organism-based; method in brief: as §6
# [24] = Cytotoxicity against African green monkey Vero cells assessed as reduction in cell viability incubated for 72 hrs by neutral red uptake assay; assay type: toxicity, cell-based; conditions: chlorocebus sabaeus; method in brief: as §3
# [25] = system: Acinetobacter baumannii; experiment: Antibacterial activity against multidrug-resistant Acinetobacter baumannii clinical isolates assessed as inhibition of bacterial growth at 20 uM by broth microdilution method; assay type: functional, organism-based; method in brief: as §6
# [26] = target: T1, Enoyl-[acyl-carrier-protein] reductase [NADH]; experiment: Noncompetitive inhibition of Mycobacterium tuberculosis InhA using DD-CoA as substrate assessed as inhibition constant for enzyme-inhibitor binary complex in presence of varying concentrations of NADH by double reciprocal plot analysis
# [27] = Metabolic stability in rat liver microsomes assessed as intrinsic clearance at 2 uM measured upto 30 mins by HPLC/MS/MS analysis; assay type: ADME, Microsome; conditions: read-out: CLH
# Method in brief: (§7)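 Compounds at 2 μM incubated at 37 °C with 1 mg/mL rat liver microsomes containing NADPH. Parent compound consumption followed over time.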
# [28] = Solubility of compound in PBS at pH 7.4 at 1 mg incubated for 4 hrs under shaking conditions by liquid chromotography; assay type: physicochemical; method in brief: as §5
# [29] = Selectivity index, ratio of CC50 for African green monkey Vero cells by MTT assay to MIC for pan-sensitive Mycobacterium tuberculosis H37Rv ATCC 27294; assay type: toxicity, cell-based; conditions: read-out: Selectivity Index
# [30] = Chemical stability in 0.1 M HCl solution at pH 1.2 assessed as parent compound remaining at 1 to 10 uM measured after 24 hrs by HPLC-EM/MS analysis; assay type: physicochemical; conditions: dose 1-10 µM, read-out: Stability; method in brief: as §4
# [31] = target: T1, Enoyl-[acyl-carrier-protein] reductase [NADH]; experiment: Noncompetitive inhibition of Mycobacterium tuberculosis InhA using DD-CoA as substrate assessed as inhibition constant for enzyme-substrate-inhibitor ternary complex in presence of varying concentrations of NADH by double reciprocal plot analysis
# [32] = Cytotoxicity against African green monkey Vero cells assessed as reduction in cell viability incubated for 72 hrs by MTT assay; assay type: toxicity, cell-based; conditions: chlorocebus sabaeus; method in brief: as §3
# [33] = Selectivity index, ratio of CC50 for African green monkey Vero cells by neutral red uptake assay to MIC for pan-sensitive Mycobacterium tuberculosis H37Rv ATCC 27294; assay type: toxicity, cell-based; conditions: read-out: Selectivity Index
# [34] = Chemical stability in 0.1 M NH4HCO3 solution at pH 9.1 assessed as parent compound remaining at 1 to 10 uM measured after 24 hrs by HPLC-EM/MS analysis; assay type: physicochemical; conditions: dose 1-10 µM, read-out: Stability; method in brief: as §4
# [35] = Metabolic stability in rat liver microsomes assessed as half life at 2 uM measured upto 30 mins by HPLC/MS/MS analysis; assay type: ADME, Microsome; method in brief: as §7
# [36] = system: Klebsiella pneumoniae; experiment: Antibacterial activity against multidrug-resistant Klebsiella pneumoniae clinical isolates assessed as inhibition of bacterial growth at 20 uM by broth microdilution method; assay type: functional, organism-based; method in brief: as §6
compound,measurement,setting,value
NNC(=O)c1ccncc1 [ISONIAZID],Ki,[1],0.75 nM
same,Activity,[2],Active
same,MIC,[3],2.3 µM
same,Kd,[4],< 0.4 nM
same,Ki,[5],16 nM
same,Activity,[6],Active
CSc1ccc2nc(C)cc(Nc3ccc(N4CCCCC4)cc3)c2c1,deltaG,[7],-8.3 kcal/mol
same,CC50 at 72 h,[8],5900 nM
same,selectivity ratio,[9],14.7
same,Kd,[10],870 nM
same,MIC,[3],0.4 µM
same,deltaS,[11],-55.7 cal/mol/K
same,TDI,[12],inactive
same,"remaining at 24 h, up to 10 µM",[13],68%
same,"Papp at 5 h, 10 µM",[14],0.03 ×10⁻⁶ cm/s
same,solubility thermodynamic at 4 h,[15],> 2700 µM
same,Ki,[16],620 nM
same,selectivity ratio,[17],30.5
same,deltaH,[18],-25.8 kcal/mol
same,IC50,[19],1000 nM
same,"degraded at 24 h, up to 10 µM",[20],> 30%
same,CC50 at 72 h,[21],12200 nM
same,Activity,[22],inactive
same,Activity,[23],inactive
same,CC50 at 72 h,[24],8500 nM
same,Activity,[25],inactive
same,Ki,[26],430 nM
same,CLint scaled at 2 µM,[27],60 mL/min/kg
same,solubility thermodynamic at 4 h,[28],38 µM
same,selectivity ratio,[29],27.7
same,"remaining at 24 h, up to 10 µM",[30],100%
same,Ki,[31],410 nM
same,CC50 at 72 h,[32],11100 nM
same,selectivity ratio,[33],21.2
same,"remaining at 24 h, up to 10 µM",[34],100%
same,half-life at 2 µM,[35],5.9 min
same,Activity,[36],inactive
